Test results as given in ChEMBL document CHEMBL1144502, “Synthesis and biological evaluation of imidazo[1,2-a]pyridine derivatives as novel PI3 kinase p110alpha inhibitors” (Bioorg Med Chem, 2007).

Columns and labels:
A375 (human) = assay: Antiproliferative activity against human A375 cells after 46 hrs; settings: A375, 46 h
[1] = target: Phosphatidylinositol 4,5-bisphosphate 3-kinase catalytic subunit alpha isoform (Bos taurus, UniProt P32871); assay: Inhibition of GST-tagged bovine PI3K p110-alpha by SPA
Phosphatidylinositol 4,5-bisphosphate 3-kinase catalytic subunit alpha isoform, sequence (P32871 whole entry, canonical isoform): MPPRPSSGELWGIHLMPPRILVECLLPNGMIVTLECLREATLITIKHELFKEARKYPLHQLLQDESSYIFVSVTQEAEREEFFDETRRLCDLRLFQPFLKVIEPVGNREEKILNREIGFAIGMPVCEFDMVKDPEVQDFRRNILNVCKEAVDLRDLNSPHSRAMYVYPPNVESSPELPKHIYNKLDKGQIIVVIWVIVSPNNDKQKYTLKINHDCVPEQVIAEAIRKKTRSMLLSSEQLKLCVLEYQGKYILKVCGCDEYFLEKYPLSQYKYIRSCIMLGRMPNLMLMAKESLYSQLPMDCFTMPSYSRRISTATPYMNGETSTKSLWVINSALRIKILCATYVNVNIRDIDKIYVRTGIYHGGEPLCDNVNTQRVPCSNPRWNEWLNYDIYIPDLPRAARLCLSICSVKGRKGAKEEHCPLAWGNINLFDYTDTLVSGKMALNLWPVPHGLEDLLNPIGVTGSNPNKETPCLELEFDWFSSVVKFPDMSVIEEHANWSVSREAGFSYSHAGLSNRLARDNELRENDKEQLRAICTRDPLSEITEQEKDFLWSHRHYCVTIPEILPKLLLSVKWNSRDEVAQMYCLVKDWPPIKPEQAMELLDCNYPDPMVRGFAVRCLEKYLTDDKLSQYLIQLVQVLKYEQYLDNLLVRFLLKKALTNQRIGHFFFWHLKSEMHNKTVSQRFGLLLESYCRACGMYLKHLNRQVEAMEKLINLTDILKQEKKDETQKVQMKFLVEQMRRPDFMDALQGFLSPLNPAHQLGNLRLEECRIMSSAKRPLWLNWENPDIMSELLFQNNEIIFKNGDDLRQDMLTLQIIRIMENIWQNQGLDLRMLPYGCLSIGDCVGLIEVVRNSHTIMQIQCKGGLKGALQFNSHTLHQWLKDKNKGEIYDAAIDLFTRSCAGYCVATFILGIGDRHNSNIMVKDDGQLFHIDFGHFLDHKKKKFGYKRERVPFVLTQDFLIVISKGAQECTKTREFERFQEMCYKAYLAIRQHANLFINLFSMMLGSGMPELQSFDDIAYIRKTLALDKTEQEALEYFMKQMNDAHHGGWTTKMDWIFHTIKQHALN
How it was run: (§1)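 Radiometric SPA. Enzyme and compound (in DMSO) in 20 mM Tris-HCl pH 7.4, 160 mM NaCl, 2 mM DTT, 30 mM MgCl2, 0.4 mM EDTA, 0.4 mM EGTA. Stopped with wheat germ agglutinin-coated SPA beads in PBS, then centrifuged. IC50 is the mean of at least two determinations.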

[2] = Half life in ip dosed mouse; type: ADME, organism-based; settings: in vivo
How it was run: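 Mice dosed intraperitoneally. Plasma half-life determined by HPLC/MS/MS.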

HeLa [3] = assay: Suppression of tumor growth in BALB/c nu/nu mouse implanted with human HeLa cells at 25 mg/kg, ip after 2 weeks relative to control; type: functional; settings: route intraperitoneal
How it was run: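 HeLa xenografts in nude mice, five animals per group. Dosing began when tumours reached about 100 mm³. 25 mg/kg (as free base) given ip once daily for 2 weeks, suspended in 20% hydroxypropyl-β-cyclodextrin/saline; the vehicle group served as control. Tumour volume = 1/2 × (short diameter)² × (long diameter).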

[4] = target: Phosphatidylinositol 4,5-bisphosphate 3-kinase catalytic subunit gamma isoform (Homo sapiens, UniProt P48736); assay: Inhibition of His-tagged PI3K p110gamma by SPA
Phosphatidylinositol 4,5-bisphosphate 3-kinase catalytic subunit gamma isoform, sequence (P48736 whole entry, canonical isoform): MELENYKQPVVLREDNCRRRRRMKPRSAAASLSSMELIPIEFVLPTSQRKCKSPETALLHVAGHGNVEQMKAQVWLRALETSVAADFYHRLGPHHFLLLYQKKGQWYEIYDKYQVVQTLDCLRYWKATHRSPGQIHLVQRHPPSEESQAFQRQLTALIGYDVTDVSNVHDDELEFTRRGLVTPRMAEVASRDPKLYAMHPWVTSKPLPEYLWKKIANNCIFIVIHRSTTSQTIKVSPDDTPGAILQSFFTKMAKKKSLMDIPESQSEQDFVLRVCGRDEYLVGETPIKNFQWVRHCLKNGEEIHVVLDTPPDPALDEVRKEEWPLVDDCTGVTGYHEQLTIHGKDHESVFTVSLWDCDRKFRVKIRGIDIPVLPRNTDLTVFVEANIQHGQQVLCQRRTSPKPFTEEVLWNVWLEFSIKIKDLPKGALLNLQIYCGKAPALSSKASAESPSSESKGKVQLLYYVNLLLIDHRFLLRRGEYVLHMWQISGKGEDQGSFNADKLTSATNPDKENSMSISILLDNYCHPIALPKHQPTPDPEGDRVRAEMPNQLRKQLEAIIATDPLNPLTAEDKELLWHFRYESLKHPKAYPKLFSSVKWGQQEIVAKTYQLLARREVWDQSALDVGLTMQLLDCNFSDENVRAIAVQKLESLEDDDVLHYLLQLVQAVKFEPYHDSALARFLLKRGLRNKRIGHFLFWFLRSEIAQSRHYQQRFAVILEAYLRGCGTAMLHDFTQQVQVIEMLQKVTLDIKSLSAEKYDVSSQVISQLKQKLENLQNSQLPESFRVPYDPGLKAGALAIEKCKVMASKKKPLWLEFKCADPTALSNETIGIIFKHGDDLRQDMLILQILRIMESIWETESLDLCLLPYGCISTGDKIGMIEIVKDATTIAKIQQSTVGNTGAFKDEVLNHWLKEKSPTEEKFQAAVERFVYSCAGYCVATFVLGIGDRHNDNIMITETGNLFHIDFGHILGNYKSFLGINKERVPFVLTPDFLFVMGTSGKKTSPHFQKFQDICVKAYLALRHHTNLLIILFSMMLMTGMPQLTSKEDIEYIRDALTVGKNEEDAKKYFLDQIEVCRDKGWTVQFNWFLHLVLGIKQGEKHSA
How it was run: as §1

HeLa [5] = assay: Antiproliferative activity against human HeLa cells after 46 hrs; type: functional, cell-based
How it was run: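 Serum-induced proliferation. Compound (1 µL) spotted into wells, then 1×10^4 cells added. After 46 h incubation, Alamar Blue added; fluorescence read 2 h later at ex 544/em 590 nm.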

[6] = target: Phosphatidylinositol 4,5-bisphosphate 3-kinase catalytic subunit beta isoform (Homo sapiens, UniProt P42338); assay: Inhibition of GST-tagged human PI3K p110-beta by SPA
Phosphatidylinositol 4,5-bisphosphate 3-kinase catalytic subunit beta isoform, sequence (P42338 whole entry, canonical isoform): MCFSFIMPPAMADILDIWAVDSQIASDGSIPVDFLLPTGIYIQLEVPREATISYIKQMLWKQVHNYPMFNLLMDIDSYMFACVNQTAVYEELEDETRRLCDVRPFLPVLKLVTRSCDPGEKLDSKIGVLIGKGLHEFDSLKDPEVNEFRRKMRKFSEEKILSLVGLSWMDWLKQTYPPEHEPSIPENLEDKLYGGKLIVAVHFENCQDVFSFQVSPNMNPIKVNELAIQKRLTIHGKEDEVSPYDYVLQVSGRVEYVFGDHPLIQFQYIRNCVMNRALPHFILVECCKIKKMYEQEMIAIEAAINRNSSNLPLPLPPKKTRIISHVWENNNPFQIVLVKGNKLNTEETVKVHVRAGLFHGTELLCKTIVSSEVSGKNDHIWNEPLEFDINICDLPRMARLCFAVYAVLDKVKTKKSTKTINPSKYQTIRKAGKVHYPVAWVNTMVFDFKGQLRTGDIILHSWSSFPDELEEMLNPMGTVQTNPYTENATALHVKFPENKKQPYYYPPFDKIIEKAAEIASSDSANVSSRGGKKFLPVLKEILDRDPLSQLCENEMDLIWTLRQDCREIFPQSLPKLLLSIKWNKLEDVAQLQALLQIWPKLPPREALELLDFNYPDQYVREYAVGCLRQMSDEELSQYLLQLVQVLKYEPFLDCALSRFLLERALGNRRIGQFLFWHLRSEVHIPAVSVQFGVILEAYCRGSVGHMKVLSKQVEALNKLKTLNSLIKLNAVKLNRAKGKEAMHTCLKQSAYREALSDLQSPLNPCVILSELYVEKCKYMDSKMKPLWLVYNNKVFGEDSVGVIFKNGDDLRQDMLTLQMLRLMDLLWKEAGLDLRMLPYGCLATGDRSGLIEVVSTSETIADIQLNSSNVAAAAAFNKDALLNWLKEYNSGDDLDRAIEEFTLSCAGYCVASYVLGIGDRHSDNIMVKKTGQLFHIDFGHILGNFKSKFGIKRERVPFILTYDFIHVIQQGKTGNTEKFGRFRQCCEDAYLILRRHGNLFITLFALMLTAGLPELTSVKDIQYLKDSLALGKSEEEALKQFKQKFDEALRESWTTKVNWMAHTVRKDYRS
How it was run: as §1

[7] = target: Phosphatidylinositol 4-phosphate 3-kinase C2 domain-containing subunit beta (Homo sapiens, UniProt O00750); assay: Inhibition of Glu-tagged PI3K C2-beta by SPA
Phosphatidylinositol 4-phosphate 3-kinase C2 domain-containing subunit beta, sequence (O00750 whole entry, the tested form may be a part, canonical isoform): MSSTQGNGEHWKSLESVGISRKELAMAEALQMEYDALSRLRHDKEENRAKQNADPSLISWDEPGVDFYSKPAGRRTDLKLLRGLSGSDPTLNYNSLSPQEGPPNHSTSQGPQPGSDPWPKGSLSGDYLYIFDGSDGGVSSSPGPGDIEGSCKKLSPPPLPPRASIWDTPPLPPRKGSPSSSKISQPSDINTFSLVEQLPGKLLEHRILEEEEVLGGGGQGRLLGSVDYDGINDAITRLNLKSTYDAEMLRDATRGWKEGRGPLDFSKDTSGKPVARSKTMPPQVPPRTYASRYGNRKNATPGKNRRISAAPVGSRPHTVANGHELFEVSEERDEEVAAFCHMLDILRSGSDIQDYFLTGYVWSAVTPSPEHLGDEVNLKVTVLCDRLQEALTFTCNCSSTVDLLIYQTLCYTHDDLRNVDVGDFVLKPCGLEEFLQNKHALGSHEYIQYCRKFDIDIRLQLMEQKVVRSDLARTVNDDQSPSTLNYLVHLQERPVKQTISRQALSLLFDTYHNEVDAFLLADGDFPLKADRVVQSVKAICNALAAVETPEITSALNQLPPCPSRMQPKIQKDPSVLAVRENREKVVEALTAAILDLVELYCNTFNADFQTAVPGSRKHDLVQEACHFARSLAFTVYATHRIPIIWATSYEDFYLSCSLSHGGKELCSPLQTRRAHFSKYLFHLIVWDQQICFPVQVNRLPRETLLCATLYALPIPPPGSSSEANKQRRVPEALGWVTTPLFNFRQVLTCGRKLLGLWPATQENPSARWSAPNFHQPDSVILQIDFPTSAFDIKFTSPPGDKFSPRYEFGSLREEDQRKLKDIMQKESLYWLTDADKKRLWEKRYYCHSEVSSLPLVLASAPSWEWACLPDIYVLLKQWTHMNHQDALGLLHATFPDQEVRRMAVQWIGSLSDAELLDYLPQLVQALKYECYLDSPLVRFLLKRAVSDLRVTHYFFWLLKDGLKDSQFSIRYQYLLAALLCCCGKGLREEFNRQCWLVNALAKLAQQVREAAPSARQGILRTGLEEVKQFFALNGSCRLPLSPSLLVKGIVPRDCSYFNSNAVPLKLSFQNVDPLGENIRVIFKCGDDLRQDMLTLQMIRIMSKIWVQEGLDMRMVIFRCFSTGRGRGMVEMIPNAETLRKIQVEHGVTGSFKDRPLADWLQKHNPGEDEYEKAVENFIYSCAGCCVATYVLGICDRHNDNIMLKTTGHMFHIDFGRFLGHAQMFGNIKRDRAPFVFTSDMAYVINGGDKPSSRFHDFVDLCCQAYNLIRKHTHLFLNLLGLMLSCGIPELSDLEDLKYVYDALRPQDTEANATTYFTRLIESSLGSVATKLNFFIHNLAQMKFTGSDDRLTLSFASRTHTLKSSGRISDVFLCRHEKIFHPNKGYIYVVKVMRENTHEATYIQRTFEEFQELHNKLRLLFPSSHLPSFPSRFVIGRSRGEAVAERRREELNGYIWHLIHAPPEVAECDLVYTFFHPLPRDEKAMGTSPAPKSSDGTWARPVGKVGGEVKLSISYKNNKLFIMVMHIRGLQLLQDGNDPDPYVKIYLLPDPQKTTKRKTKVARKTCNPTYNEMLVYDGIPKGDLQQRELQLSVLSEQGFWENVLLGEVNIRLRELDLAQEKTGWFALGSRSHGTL
How it was run: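 SPA as for the class I isoforms, but the PI3K C2β buffer is 20 mM Tris-HCl pH 7.4, 160 mM NaCl, 2 mM DTT, 5 mM MgCl2, 15 mM CaCl2, 0.4 mM EDTA. Run 120 min at room temperature. Captured on WGA-coated SPA beads. IC50 is the mean of at least two determinations.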

| SMILES | IC50 (A375 (human)) [nM] | IC50 [1] [nM] | other results |
| --- | --- | --- | --- |
| Cc1nc2ccccn2c1-c1ccn(S(=O)(=O)c2ccc(F)cc2)n1 | 23000 | 670 |  |
| Cc1nc2ccc(Cl)cn2c1-c1ccn(S(=O)(=O)c2cccc([N+](=O)[O-])c2)n1 |  | 280 |  |
| Cc1nc2ccc(Cl)cn2c1-c1ccn(S(=O)(=O)c2ccc([N+](=O)[O-])cc2)n1 |  | > 30000 |  |
| Cc1nc2ccc(Cl)cn2c1-c1ccn(S(=O)(=O)c2ccc(F)cc2)n1 |  | 760 |  |
| O=c1cc(N2CCOCC2)oc2c(-c3ccccc3)cccc12 [LY-294002] | 8400 |  | IC50 [7]: 2100 nM |

More lines, in order of falling IC50 [1], values ahead:

| IC50 (A375 (human)) [nM] | IC50 [1] [nM] | SMILES | other results |
| --- | --- | --- | --- |
| 12000 | 100 | Cc1ccc([N+](=O)[O-])cc1S(=O)(=O)n1ccc(-c2cnc3ccc(Cl)cn23)c1 |  |
| 3370 | 82 | Cc1ccc([N+](=O)[O-])cc1Sc1nc(-c2cnc3ccc(Cl)cn23)cs1 |  |
| 270 | 31 | Cc1ccc([N+](=O)[O-])cc1[S+]([O-])c1nc(-c2cnc3ccc(Cl)cn23)cs1 (centres undefined) |  |
| 19000 | 20 | O=[N+]([O-])c1ccc(CO)c([S+]([O-])c2nc(-c3cnc4ccc(Cl)cn34)cs2)c1 (centres undefined) |  |
| 730 | 3.1 | Cc1ccc([N+](=O)[O-])cc1S(=O)(=O)n1ccc(-c2c(C)nc3ccc(Br)cn23)n1 |  |
| 830 | 2.8 | Cc1ccc([N+](=O)[O-])cc1S(=O)(=O)n1ccc(-c2c(C)nc3ccc(Cl)cn23)n1 |  |
| 140 | 2.8 | Cc1ccc([N+](=O)[O-])cc1S(=O)(=O)c1nc(-c2cnc3ccc(Cl)cn23)cs1.Cl | half-life [2]: 2.6 h; Activity (HeLa [3]): 37%; IC50 [4]: 230 nM; IC50 (HeLa [5]): 210 nM; IC50 [6]: 170 nM; IC50 [7]: 100 nM |
| 170 | 1.8 | Cc1ccc([N+](=O)[O-])cc1S(=O)(=O)n1ccc(-c2cnc3ccc(Br)cn23)n1 |  |
